Values joined by “and” are separate entries in the source; they are usually repeats but may differ in a detail not shown here. Equal values may be shown once. Read-outs that look alike come from different tables or passages of the source.
How the values were obtained:
[1] = type: in vivo, human; conditions: for AUC0-t / AUC0-∞ / MRT0-t / MRT0-∞ / t1/2: in hPBMCs, single oral dose 600 mg AZT, mean±SD, n=12; for MRT inf / MRT last / half-life: male, human, peripheral blood mononuclear cells (hPBMCs), po, 600 mg
[2] = Safety and tolerability in healthy subjects; type: in vivo, human
Outline: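 Open-label, single-dose study in 12 screened healthy Chinese men, negative for hepatitis and HIV. After an overnight fast of at least 12 h, each took 600 mg orally with 240 mL water, with standardized meals at 4 and 10 h. Safety was assessed in all completers under prolonged bed rest, extended stay in the clinical unit, and enhanced clinical monitoring and nursing.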

[3] = Plasma pharmacokinetics after a single oral dose of AZT; type: in vivo, human; conditions: for Plasma concentration of the phosphorylated metabolites: after single oral dose 600 mg AZT
Outline: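 Open-label study in 12 healthy Chinese men (20–28 y) after an overnight fast of at least 12 h. Each took a single 600 mg oral dose of test compound with 240 mL water, with standardized meals at 4 and 10 h. Heparinized blood (20 mL) was drawn by antecubital catheter predose and at 0.5–10 h. Plasma was stored at –20 °C and assayed by validated LC–MS/MS (C18; 0.2% formic acid/methanol), LLOQ 0.1125 pg/μL.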

[4] = liver or heart mitochondria; cited from earlier work
[5] = single oral dose 600 mg AZT, 12 subjects

Compound | AUC0-t [1] | AUC0-∞ [1] [ng⋅h/10^6 cell] | MRT inf [1] [h] | MRT last [1] [h] | half-life [1] [h] | MRT0-t [1] [h] | MRT0-∞ [1] [h] | t1/2 [1] [h] | Plasma concentration of the phosphorylated metabolites [3] | also measured
Cc1cn([C@H]2C[C@H](N=[N+]=[N-])[C@@H](CO)O2)c(=O)[nH]c1=O [AZT, 3'-azido-3'-deoxythymidine] | 0.371±0.193 ng⋅h/10^6 cell | 0.396±0.189 | 14.9 ± 32.4 | 4.94 ± 19.3 | 2.49 ± 0.638 |  |  |  |  | Hypersensitivity to AZT ([2]; 12 subjects): None of the 12 subjects had hypersensitivity; Tolerability ([2]; single oral dose 600 mg AZT, 12 healthy Chinese male subjects): well tolerated; Reported ADR: headache [2, 5]: one report; Reported ADR: nausea [2, 5]: one report; AUC0-t ([3]; male, human, po, 600 mg): 7050 ± 1280 ng·h/mL; AUC(0-inf) ([3]; male, human, po, 600 mg): 7170 ± 1270 ng·h/mL; Cmax ([3]; male, human, po, 600 mg): 3510 ± 363 ng/mL; MRT inf ([3]; male, human, po, 600 mg): 2.4 ± 0.216 h; MRT last ([3]; male, human, po, 600 mg): 2.2 ± 0.253 h; Vd/F ([3]; male, human, po, 600 mg): 264 ± 162 L; half-life ([3]; male, human, po, 600 mg): 2.02 ± 0.946 h; CL/F ([3]; single oral dose 600 mg AZT, mean±SD, n=12): 86.092 ± 14.962 L/h
Cc1cn([C@H]2C[C@H](N=[N+]=[N-])[C@@H](COP(=O)(O)OP(=O)(O)O)O2)c(=O)[nH]c1=O [AZT-DP, AZT diphosphate] | 0.345±0.055 ng⋅h/10^6 cell | 0.615±0.161 |  |  |  | 0.792 ± 12.028 | 14.270 ± 6.350 | 8.285 ± 2.840 | not present in measurable levels | 
Cc1cn([C@H]2C[C@H](N=[N+]=[N-])[C@@H](COP(=O)(O)O)O2)c(=O)[nH]c1=O [AZT-MP, AZT monophosphate] | 2.548 ng⋅h/10^6 cell and 2.548±0.656 ng⋅h/10^6 cell | 6.343±2.964 |  |  |  | 4.190 ± 0.347 | 18.715 ± 12.856 | 13.428 ± 9.611 | not present in measurable levels | 
Cc1cn([C@H]2C[C@H](N=[N+]=[N-])[C@@H](CO[P@](=O)(O)O[P@](=O)(O)OP(=O)(O)O)O2)c(=O)[nH]c1=O [AZT-TP, 5′-AZT triphosphate] | 0.223±0.043 ng⋅h/10^6 cell | 0.279±0.069 | 6.33 ± 1.14 | 3.87 ± 0.235 | 4.24 ± 0.977 |  |  |  | not present in measurable levels | Detection of AZT-TP during incubation in mitochondria [4]: No AZT-TP was detected

Source: publication PMC4788712 (Acta Pharmaceutica Sinica. B, 2015)
